What was measured:
B.cereus (ATCC 10876) = assay: Antibacterial broth-dilution MIC; format: cell-based, Bacillus cereus
Summary of the method: (§1)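 Broth-dilution in 96-well plates against S. aureus ATCC 29213, B. cereus ATCC 10876, E. coli ATCC 22922, K. pneumoniae ATCC 13883 and P. aeruginosa. Test compound concentrations spanned 10–100 mM. CTAB served as positive control and DMSO as negative control. Activity was reported as minimum inhibitory concentration.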

[1] = system: P. aeruginosa (ATCC 27853); assay: Antibacterial broth-dilution MIC; format: cell-based, Pseudomonas aeruginosa
Summary of the method: as §1

[2] = system: K. pneumonia (ATCC 13883); assay: Antibacterial broth-dilution MIC; format: cell-based, Klebsiella pneumonia
Summary of the method: as §1

S.aureus (ATCC 29213) = assay: Antibacterial broth-dilution MIC; format: cell-based, Staphylococcus aureus
Summary of the method: as §1

E. coli (ATCC 22922) = assay: Antibacterial broth-dilution MIC; format: cell-based, Escherichia coli
Summary of the method: as §1

[3] = target: T1, bovine serum albumin (BSA) (Bos taurus, UniProt P02769); assay: Thermodynamic BSA binding studies; details: for ΔH (enthalpy change) / ΔS (entropy change): van't Hoff, 298-313 K
T1 sequence (P02769 25-607): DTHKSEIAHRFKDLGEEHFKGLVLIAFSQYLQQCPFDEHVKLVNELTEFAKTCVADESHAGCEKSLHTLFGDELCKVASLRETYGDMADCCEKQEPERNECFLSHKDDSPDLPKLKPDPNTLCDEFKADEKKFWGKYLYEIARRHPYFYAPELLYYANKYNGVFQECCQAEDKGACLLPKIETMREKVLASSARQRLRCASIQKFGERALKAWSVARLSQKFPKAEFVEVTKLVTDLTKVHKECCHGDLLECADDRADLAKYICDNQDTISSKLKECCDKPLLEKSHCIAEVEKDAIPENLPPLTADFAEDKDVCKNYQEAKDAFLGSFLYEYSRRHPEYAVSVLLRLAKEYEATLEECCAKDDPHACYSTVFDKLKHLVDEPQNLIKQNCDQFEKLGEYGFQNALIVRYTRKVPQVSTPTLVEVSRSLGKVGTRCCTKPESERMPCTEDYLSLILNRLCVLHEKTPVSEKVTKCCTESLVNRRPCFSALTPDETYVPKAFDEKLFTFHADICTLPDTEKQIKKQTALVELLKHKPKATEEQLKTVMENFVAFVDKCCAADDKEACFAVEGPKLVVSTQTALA
Summary of the method: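 BSA (10 μM) in phosphate buffer pH 7.4 in a 1.0 cm quartz cuvette. Excitation 295 nm, emission scanned 300–400 nm at 298, 308 and 313 K. Titrated with 15 μL of test compound. Binding constants were taken at each temperature, with ΔG = −RT lnKa. ΔH and ΔS were calculated from the Ka values across the three temperatures.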

[4] = target: T1, bovine serum albumin (BSA); assay: Competitive BSA binding experiments using site markers warfarin and ibuprofen; details: 298 K
[5] = target: T1, bovine serum albumin (BSA); assay: BSA steady state/intrinsic fluorescence quenching study; format: binding; details: 298 K; for bimolecular quenching constant Kq x 10^12: pH 7.4, τ0 10^−8 s; for Stern-Volmer constant Ksv x 10^4 / binding constant Ka: phosphate buffer pH 7.4
Summary of the method: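 BSA (10 μM stock) in phosphate buffer pH 7.4 in a 1.0 cm quartz cuvette at 298 K. Intrinsic fluorescence: excitation 295 nm, scan 300–400 nm, intensity read at 336 nm. Slits were 10 nm (excitation) and 5.0 nm (emission). Titrated with test compound stock (0.001 M) and read after each addition. Ksv and Kq were obtained from Stern-Volmer plots of F0/F versus quencher concentration.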

HaCaT cells = assay: In-vitro cytotoxicity MTT assay; format: cell-based, human
Summary of the method: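 HaCaT cells in DMEM with FBS, glutamine and penicillin/streptomycin were seeded one day earlier and incubated 24 h. Exposed to test compound (20–1.25 mg/mL), 4% ethyl acetate blank or 20% DMSO control for 24 h at 37 °C, 5% CO2. Morphology was checked by microscopy. After PBS wash, MTT (1 mg/mL) was added for 2 h, dissolved in isopropanol and absorbance read. Mean of 3 wells, ≥3 independent experiments.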

[6] = Critical micelle concentration by pyrene fluorescence probe; format: physicochemical; details: 25 °C, pyrene as probe
Summary of the method: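 Pyrene probe (0.1 mM methanol stock) was dried in vials, then test compound solutions were added to give 1.6 μM final pyrene. Mixed on an orbital shaker for 24 h and measured at 298 K. Excitation 334 nm, emission 350–450 nm, slits 5.0/2.5 nm. CMC was taken from the plot of I1 (373 nm)/I3 (384 nm) versus concentration.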

[7] = in the presence of Ibuprofen (site II marker)
[8] = in the presence of Warfarin (site I marker)

Compound	Ka ([3]; 298 K) [M⁻¹]	ln Ka ([3]; 298 K)	ΔG (free energy) ([3]; 298 K) [KJmol^−1]	Ka ([3]; 308 K) [M⁻¹]	ln Ka ([3]; 308 K)	ΔG (free energy) ([3]; 308 K) [KJmol^−1]	Ka ([3]; 313 K) [M⁻¹]	ln Ka ([3]; 313 K)	ΔG (free energy) ([3]; 313 K) [KJmol^−1]	ΔH (enthalpy change) [3] [KJmol^−1]	ΔS (entropy change) [3] [Jmol^−1K^−1]	MIC (B.cereus (ATCC 10876); Gram-positive) [µM]	MIC ([1]; Gram-negative) [µM]	Ka ([4]; Blank (no site marker)) [M⁻¹]	Ka [4, 7] [M⁻¹]	Ka [4, 8] [M⁻¹]	bimolecular quenching constant Kq x 10^12 [5]	Stern-Volmer constant Ksv x 10^4 [5]	binding constant Ka [5] [M⁻¹]	MIC ([2]; Gram-negative) [µM]	other results
CCCCCCCCCCCCCCCC[N+](C)(C)C [+ve control, Cetyltrimethylammonium bromide, reference compound]	–	–	–	–	–	–	–	–	–	–	–	–	–	–	–	–	–	–	–	–	MIC (B.cereus (ATCC 10876); Bacillus cereus, ATCC10876): 12.3 µM; MIC ([1]; Pseudomonas aeruginosa, ATCC27853): 171 µM; MIC ([2]; Klebsiella pneumoniae, ATCC13883): 10.7 µM; MIC (S.aureus (ATCC 29213); Staphylococcus aureus, ATCC29213): 15.2 µM; MIC (E. coli (ATCC 22922); Escherichia coli, ATCC22922): 686 µM
Didecanoyl 2,2′-disulfanediyldibenzamide [Compound 2]	225000	12.32	-30.60	3580	8.18	-20.76	405	6.00	-15.77	-325.26	-988.78	2530	25600	429000	64600	15700	2.26 x 10^12 M^−1s^−1	2.26 x 10^4 M^−1	225000	26300	% Cell Viability (HaCaT cells; 2.5, 24 h): 100.0%; % Cell Viability (HaCaT cells; 5, 24 h): 100.0%; % Cell Viability (HaCaT cells; 10, 24 h): 63.7%; toxicity to the cells (in words) (HaCaT cells; at a concentration of <10 mg/ml): non-toxic; MIC (S.aureus (ATCC 29213); Gram-positive): 5400 µM; MIC (E. coli (ATCC 22922); Gram-negative): >25300 µM
Dioctyl 2,2′-disulfanediyldibenzamide [Compound 1]	5470	8.61	-21.68	3250	8.09	-18.73	461	6.13	-17.26	-109.5	-294.7	3120	>15600	5060	2110	4950	7.45 x 10^12 M^−1s^−1	7.45 x 10^4 M^−1	5470	25300	CMC [6]: 0.163 mM; % Cell Viability (HaCaT cells; 2.5, 24 h): 82.9%; % Cell Viability (HaCaT cells; 5, 24 h): 62.6%; % Cell Viability (HaCaT cells; 10, 24 h): 23.0%; % Cell Viability (HaCaT cells; 20, 24 h): 18.4%; cell death by changes in cell morphology (HaCaT cells; microscopy, 10 mg/ml (Figure 5)): considerable amount of cell death; MIC (S.aureus (ATCC 29213); Gram-positive): 12500 µM; MIC (E. coli (ATCC 22922); Gram-negative): 21400 µM

From PMC7644900 (Heliyon, 2020)
